In ChEMBL document CHEMBL4130635, “2,4-Diaminoquinazolines as Dual Toll-like Receptor (TLR) 7/8 Modulators for the Treatment of Hepatitis B Virus” (J Med Chem, 2018):
Calls of active or inactive are those of the source. No cut-off for these calls is given here.

Experiments:
[1] = Intrinsic clearance in cynomolgus monkey liver microsomes assessed per mg protein at 1 uM up to 60 mins; assay type: ADME, Macaca fascicularis, microsome; conditions: read-out: CLH
Summary of the method: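 Cynomolgus monkey liver microsomes at 1 mg/mL microsomal protein, incubated at 37 °C with 1 μM test compound. Serial samples taken at intervals up to 60 min and analysed for remaining compound concentration to derive intrinsic clearance, expressed as (μL/min)/mg protein and rounded to the nearest whole number.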

[2] = Stability in cynomolgus monkey hepatocytes assessed compound turnover at 1 uM after 60 mins; assay type: ADME, cell-based, Macaca fascicularis, Hepatocyte; conditions: read-out: Drug metabolism
[3] = Protein binding in dog plasma fraction at 5 uM after 4.5 hrs LC-MS/MS-based rapid equilibrium dialysis method; assay type: ADME, cell-free, Canis lupus familiaris; conditions: read-out: PPB (converted)
[4] = Tmax in Sprague-Dawley rat liver at 10 mg/kg, po; assay type: ADME, organism-based
[5] = AUC (0 to last) in C57BL/6J mouse plasma at 10 mg/kg, po by LC-MS analysis; assay type: ADME, organism-based; parameters: dose 10 mg/kg, route oral, time 0 - last
Summary of the method: (§1)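 Healthy C57BL/6 mice were dosed once by mouth at 0.3, 1, 3, 10 or 30 mg/kg in 20% HP-β-CD, in groups of 15 per dose. Three mice per group were sacrificed at 0.5, 1, 2, 4 or 7 h, and plasma and liver compound levels were measured by LC–MS. Values were rounded to whole numbers.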

[6] = AUC (0 to last) in C57BL/6J mouse liver at 1 mg/kg, po by LC-MS analysis; assay type: ADME, organism-based; conditions: in vivo; summary of the method: as §1
Liver [7] = experiment: Induction of IFNalpha levels in C57BL/6J mouse liver at 0.3 mg/kg, po by ELISA (reference value: 30 pg/g); assay type: functional
Liver [8] = experiment: Induction of IFNalpha levels in C57BL/6J mouse liver at 1 mg/kg, po by ELISA (reference value: 30 pg/g); assay type: functional
Liver [9] = experiment: Induction of IFNalpha levels in C57BL/6J mouse liver at 3 mg/kg, po by ELISA (reference value: 30 pg/g); assay type: functional
Plasma [10] = experiment: Upregulation of IP-10 mRNA expression levels in C57BL/6J mouse plasma at 30 mg/kg, po by RT-qPCR analysis (reference value: 1); assay type: functional
Liver [11] = experiment: Upregulation of IP-10 mRNA expression levels in C57BL/6J mouse liver at 10 mg/kg, po by RT-qPCR analysis (reference value: 1); assay type: functional
Liver [12] = experiment: Upregulation of IP-10 mRNA expression levels in C57BL/6J mouse liver at 30 mg/kg, po by RT-qPCR analysis (reference value: 1); assay type: functional
Liver [13] = experiment: Effect on cytokine profile in C57BL/6J mouse liver assessed as IL-12p70 levels at 30 mg/kg, po by multiplex assay (reference value: 5 pg/g); assay type: functional
Summary of the method: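 Single oral gavage in 20% HP-β-CD to healthy C57BL/6 mice, groups of 15 at 0.3, 1, 3, 10 or 30 mg/kg. Three mice per group sacrificed at 0.5, 1, 2, 4 or 7 h. Plasma and liver cytokines by multiplex, maximum level reported, rounded to nearest multiple of 5.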

Liver [14] = experiment: Proinflammatory activity in C57BL/6J mouse liver assessed as IL-1beta levels at 30 mg/kg, po by multiplex assay; assay type: functional
Plasma [15] = experiment: Proinflammatory activity in C57BL/6J mouse plasma assessed as CXCL-1 levels at 30 mg/kg, po by multiplex assay (reference value: 230 pg/ml); assay type: functional
Cynomolgus monkey [16] = experiment: Plasma concentration in cynomolgus monkey at 1 mg/kg, po by LC-MS analysis; assay type: ADME, organism-based, Macaca fascicularis; conditions: in vivo
Cynomolgus monkey [17] = experiment: Effect on cytokine profile in cynomolgus monkey plasma assessed as IP10 levels at 3 mg/kg, po after 24 hrs by Luminex assay (reference value: 18.5 pg/ml); assay type: functional, Macaca fascicularis
Summary of the method: (§2)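 Healthy cynomolgus monkeys given single oral doses of 1, 3, 9 and 30 mg/kg, with a 2-week wash-out planned between doses. Systemic cytokine levels in plasma were sampled at 0.5, 1, 2, 4, 9 and 24 h postdose.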

Cynomolgus monkey [18] = experiment: Proinflammatory activity in cynomolgus monkey plasma assessed as TNFalpha levels at 9 mg/kg, po after 24 hrs by Luminex assay (reference value: 285 pg/ml); assay type: functional, Macaca fascicularis
Cynomolgus monkey [19] = experiment: Activation of monocytes in cynomolgus monkey plasma assessed as upregulation of MCP1 levels at 30 mg/kg, po after 24 hrs by Luminex assay (reference value: 385 pg/ml); assay type: functional, Macaca fascicularis
Cynomolgus monkey [20] = experiment: Induction of G-CSF in cynomolgus monkey plasma at 9 mg/kg, po after 24 hrs by Luminex assay (reference value: 85 pg/ml); assay type: functional, Macaca fascicularis; summary of the method: as §2
Cynomolgus monkey [21] = experiment: Anti-inflammatory activity in cynomolgus monkey plasma assessed as IL-10 levels at 9 mg/kg, po after 24 hrs by Luminex assay (reference value: 195 pg/ml); assay type: functional, Macaca fascicularis
Cynomolgus monkey [22] = experiment: Induction of ISG response in cynomolgus monkey plasma assessed as upregulation of Isg15 mRNA expression at 9 mg/kg, po after 24 hrs by Fluidigm RT-qPCR analysis (reference value: 1); assay type: functional, Macaca fascicularis
Summary of the method: (§3)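 Cynomolgus monkeys, single oral doses of 1, 3, 9 and 30 mg/kg with a planned 2-week wash-out between doses. Systemic ISG (ISG15, Mx1, OAS1) mRNA was measured by Fluidigm RT-qPCR at 1, 2, 4, 8 and 24 h postdose.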

Cynomolgus monkey [23] = experiment: Induction of ISG response in cynomolgus monkey plasma assessed as upregulation of Mx1 mRNA expression at 3 mg/kg, po after 24 hrs by Fluidigm RT-qPCR analysis (reference value: 1); assay type: functional, Macaca fascicularis; summary of the method: as §3
Cynomolgus monkey [24] = experiment: Induction of ISG response in cynomolgus monkey plasma assessed as upregulation of Mx1 mRNA expression at 30 mg/kg, po after 24 hrs by Fluidigm RT-qPCR analysis (reference value: 1); assay type: functional, Macaca fascicularis; summary of the method: as §3
Cynomolgus monkey [25] = experiment: Upregulation of Tlr8 expression in cynomolgus monkey plasma at 1 to 30 mg/kg, po after 24 hrs by Fluidigm RT-qPCR analysis; assay type: functional, organism-based; conditions: Macaca fascicularis
[26] = biological target: T1, TLR7 and TLR8 (Homo sapiens) (UniProt Q9NYK1+Q9NR97); experiment: Agonist activity at TLR7/8 in human PBMCs co-cultured with primary human hepatocytes infected with HBV genotype C for 12 days assessed as increase in IL-1beta levels up to 5 uM measured after 42 days
[27] = biological target: T1, TLR7 and TLR8 (Homo sapiens); experiment: Agonist activity at TLR7/8 in human PBMCs co-cultured with primary human hepatocytes infected with HBV genotype C for 12 days assessed as increase in VEGF levels up to 5 uM measured after 42 days
[28] = biological target: T1, TLR7 and TLR8 (Homo sapiens); experiment: Agonist activity at TLR7/8 in human PBMCs co-cultured with primary human hepatocytes infected with HBV genotype C for 12 days assessed as increase in fractalkine sCD40L levels up to 5 uM measured after 42 days
Cytochrome P450 3A4 = Cytochrome P450 3A4 (Homo sapiens, UniProt P08684); experiment: Induction of CYP3A4 (unknown origin); assay type: ADME
[29] = tested on: Toll-like receptor 7/8 (Homo sapiens); experiment: Agonist activity at TLR7/8 in human PBMCs assessed as decrease in HBsAg levels in human hepatocytes infected with HBV genotype C for 12 days followed by exposure to conditioned supernatant from up to 5 uM compound treated PBMCs measured after 42 days

T1 sequence (Q9NR97 whole entry, looked up): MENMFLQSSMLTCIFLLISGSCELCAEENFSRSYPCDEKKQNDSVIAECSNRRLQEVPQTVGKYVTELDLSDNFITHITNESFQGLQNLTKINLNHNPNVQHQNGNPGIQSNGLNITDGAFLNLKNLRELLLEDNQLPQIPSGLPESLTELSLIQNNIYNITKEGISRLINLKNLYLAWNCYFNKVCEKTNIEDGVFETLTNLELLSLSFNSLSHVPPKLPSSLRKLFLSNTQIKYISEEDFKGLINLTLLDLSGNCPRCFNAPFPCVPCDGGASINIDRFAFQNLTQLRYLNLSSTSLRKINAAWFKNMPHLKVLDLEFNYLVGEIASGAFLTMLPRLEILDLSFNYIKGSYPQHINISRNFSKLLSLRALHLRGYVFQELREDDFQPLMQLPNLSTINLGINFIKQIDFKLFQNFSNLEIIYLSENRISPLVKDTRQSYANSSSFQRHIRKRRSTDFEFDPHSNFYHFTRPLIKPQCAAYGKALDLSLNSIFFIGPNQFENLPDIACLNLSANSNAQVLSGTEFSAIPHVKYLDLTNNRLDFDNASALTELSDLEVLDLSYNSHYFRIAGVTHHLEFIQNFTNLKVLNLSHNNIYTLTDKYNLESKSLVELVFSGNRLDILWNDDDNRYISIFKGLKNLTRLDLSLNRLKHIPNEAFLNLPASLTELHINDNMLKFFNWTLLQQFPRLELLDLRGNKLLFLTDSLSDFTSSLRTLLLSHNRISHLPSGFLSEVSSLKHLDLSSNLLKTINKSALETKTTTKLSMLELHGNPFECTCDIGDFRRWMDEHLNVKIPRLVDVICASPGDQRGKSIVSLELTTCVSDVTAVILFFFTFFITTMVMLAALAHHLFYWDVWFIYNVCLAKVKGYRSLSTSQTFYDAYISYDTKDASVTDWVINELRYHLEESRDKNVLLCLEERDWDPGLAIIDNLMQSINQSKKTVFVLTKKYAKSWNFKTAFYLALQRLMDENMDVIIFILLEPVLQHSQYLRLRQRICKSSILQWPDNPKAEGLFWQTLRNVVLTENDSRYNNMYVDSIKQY
T1 sequence (Q9NYK1 whole entry, looked up): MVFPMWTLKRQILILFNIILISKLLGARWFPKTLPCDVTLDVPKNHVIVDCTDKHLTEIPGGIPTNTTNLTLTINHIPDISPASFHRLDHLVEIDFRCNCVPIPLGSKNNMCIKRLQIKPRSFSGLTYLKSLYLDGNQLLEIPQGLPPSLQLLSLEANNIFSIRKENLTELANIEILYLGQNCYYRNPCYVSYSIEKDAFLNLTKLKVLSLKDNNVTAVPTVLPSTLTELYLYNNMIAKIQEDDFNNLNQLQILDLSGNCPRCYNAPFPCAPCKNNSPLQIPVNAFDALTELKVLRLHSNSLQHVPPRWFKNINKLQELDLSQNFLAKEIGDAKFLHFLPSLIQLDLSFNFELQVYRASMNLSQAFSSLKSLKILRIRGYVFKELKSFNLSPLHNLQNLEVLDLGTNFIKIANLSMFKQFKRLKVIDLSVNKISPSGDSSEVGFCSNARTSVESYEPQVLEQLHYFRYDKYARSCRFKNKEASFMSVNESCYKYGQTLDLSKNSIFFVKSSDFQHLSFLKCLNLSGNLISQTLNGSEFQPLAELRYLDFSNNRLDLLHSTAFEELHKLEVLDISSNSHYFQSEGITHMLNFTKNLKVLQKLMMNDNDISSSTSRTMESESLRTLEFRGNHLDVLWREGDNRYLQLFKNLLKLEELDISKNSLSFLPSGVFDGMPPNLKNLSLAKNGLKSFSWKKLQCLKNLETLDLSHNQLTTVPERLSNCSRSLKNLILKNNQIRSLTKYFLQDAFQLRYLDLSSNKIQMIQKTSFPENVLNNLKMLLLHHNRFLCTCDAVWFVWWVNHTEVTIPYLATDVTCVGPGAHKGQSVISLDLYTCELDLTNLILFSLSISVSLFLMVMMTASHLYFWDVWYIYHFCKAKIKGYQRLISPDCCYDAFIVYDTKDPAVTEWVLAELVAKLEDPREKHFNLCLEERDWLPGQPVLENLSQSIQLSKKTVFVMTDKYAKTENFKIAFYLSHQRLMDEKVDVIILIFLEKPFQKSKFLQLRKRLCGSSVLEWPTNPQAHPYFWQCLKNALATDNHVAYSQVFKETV
Cytochrome P450 3A4, sequence (P08684 whole entry): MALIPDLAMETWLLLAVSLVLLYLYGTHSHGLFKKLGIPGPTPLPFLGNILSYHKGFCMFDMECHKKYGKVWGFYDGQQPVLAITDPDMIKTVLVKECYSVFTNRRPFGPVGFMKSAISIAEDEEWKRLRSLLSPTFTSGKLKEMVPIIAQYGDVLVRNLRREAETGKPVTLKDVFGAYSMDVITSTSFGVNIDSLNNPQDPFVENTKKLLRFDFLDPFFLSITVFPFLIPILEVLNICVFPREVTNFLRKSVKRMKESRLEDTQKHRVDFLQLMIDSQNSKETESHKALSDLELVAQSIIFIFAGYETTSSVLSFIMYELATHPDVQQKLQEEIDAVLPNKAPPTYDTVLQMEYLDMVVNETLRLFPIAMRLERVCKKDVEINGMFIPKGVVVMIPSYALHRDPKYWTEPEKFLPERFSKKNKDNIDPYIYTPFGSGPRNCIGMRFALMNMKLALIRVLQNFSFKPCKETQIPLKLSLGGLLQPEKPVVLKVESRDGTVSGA

CCC[C@@H](CCO)Nc1nc(N)nc2c(F)cccc12
microsomal CLint at 1 µM [1]: 16 µL/min/mg
metabolised at 1 h, 1 µM [2]: 98%
fraction unbound at 4.5 h, 5 µM [3]: 0.59
Tmax [4]: 30 min
AUC(0-t) [5]: 0.141 µg·h/mL
AUClast [6]: 148 ng·h/g
Activity (Liver [7]): 100 pg/g
Activity (Liver [8]): 215 pg/g
Activity (Liver [9]): 765 pg/g
fold change (FC) (Plasma [10]): 1100
fold change (FC) (Liver [11]): 800
fold change (FC) (Liver [12]): 1180
Activity (Liver [13]): 2340 pg/g
Activity (Liver [14]): 56615 pg/g
Activity (Plasma [15]): >10000 pg/mL
Cp (Cynomolgus monkey [16]): 5.9 ng/mL
Activity (Cynomolgus monkey [17]): 1490 pg/mL
Activity (Cynomolgus monkey [18]): 350 pg/mL
Activity (Cynomolgus monkey [19]): >10000 pg/mL
Activity (Cynomolgus monkey [20]): 825 pg/mL
Activity (Cynomolgus monkey [21]): 3785 pg/mL
fold change (FC) (Cynomolgus monkey [22]): 560
fold change (FC) (Cynomolgus monkey [23]): 50
fold change (FC) (Cynomolgus monkey [24]): 65
Activity (Cynomolgus monkey [25]): inactive
Activity [26]: Active
Activity [27]: Active
Activity [28]: Active
Activity (Cytochrome P450 3A4): Not Active
Activity [29]: Dose-dependent effect
